# Bioassay records deposited in PubChem BioAssay by Johns Hopkins Ion Channel Center.
# Only some compounds are listed: those with a hit (about 2.3% of all), similar ones and a draw of the others.
# TRPC4 inh: inhibitors of mouse TRPC4 channel, primary screen, Fluo4 calcium, HEK293 TRPC4beta/mu-opioid cells | AID 2247, 2010 | 300,000 compounds, 0.39% hits | B-score at 10 µM | DAMGO-evoked Fluo4 calcium flux; hits give low values;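 active = B-score over 3 SD under the library average, no early fluorescence shift, positive overall ratio signal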
# Target sequence (Q9QUQ5 whole entry, looked up): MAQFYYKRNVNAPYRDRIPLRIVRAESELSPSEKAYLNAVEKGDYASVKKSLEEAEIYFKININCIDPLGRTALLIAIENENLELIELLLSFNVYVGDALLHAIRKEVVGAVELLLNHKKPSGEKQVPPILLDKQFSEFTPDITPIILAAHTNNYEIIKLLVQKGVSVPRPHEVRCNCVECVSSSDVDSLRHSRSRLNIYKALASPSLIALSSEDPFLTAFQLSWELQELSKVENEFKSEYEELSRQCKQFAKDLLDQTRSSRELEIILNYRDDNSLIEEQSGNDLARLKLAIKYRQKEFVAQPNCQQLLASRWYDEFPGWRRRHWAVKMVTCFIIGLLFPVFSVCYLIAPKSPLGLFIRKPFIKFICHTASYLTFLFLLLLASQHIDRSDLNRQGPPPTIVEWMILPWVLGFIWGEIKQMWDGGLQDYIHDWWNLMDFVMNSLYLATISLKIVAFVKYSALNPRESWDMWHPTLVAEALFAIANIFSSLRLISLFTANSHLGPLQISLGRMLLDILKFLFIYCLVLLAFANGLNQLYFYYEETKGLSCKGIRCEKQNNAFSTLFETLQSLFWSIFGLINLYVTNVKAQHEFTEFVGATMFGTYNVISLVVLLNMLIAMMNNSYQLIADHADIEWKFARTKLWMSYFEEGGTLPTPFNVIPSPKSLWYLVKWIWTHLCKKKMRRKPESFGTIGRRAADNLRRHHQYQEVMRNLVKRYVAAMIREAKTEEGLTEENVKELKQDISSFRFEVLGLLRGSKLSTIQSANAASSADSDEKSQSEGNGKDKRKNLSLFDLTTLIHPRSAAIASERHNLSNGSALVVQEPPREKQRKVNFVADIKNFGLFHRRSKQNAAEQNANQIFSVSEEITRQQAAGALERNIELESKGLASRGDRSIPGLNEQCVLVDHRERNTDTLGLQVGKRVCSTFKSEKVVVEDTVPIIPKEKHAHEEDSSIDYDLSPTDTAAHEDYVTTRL
#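 material = TRPC4beta/mu-opioid receptor HEK293 cell line | probe or stimulus = sequential submaximal and maximal DAMGO stimulation | compound dosing = one concentration per compound | measured by = Fluo4 Ca2+ flux fluorescence | evaluation = integrated fluorescence ratio relative to baseline, converted to per-well B score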
# TRPC6 inhibitor: mouse TRPC6 channel inhibitors, primary screen, cell-based, HEK293, membrane potential dye. Short transient receptor potential channel 6 (Mus musculus), Q61143. ACh-evoked depolarization; hits give low values. B-score at 10 µM. 310,000 compounds, 1.1% hits;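 active = B-score under library mean minus 3 SD, initial fluorescence not abnormally high, positive integrated signal ratio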;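 note: B-score derived from integrated fluorescence ratio over the kinetic read; more negative B-score means stronger inhibition of depolarization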
# TRPC4 agonist: activators of mouse TRPC4 channel, primary screen, Fluo4 calcium, HEK293 TRPC4beta/mu-opioid cells | 310,000 compounds, 0.49% hits | B-score at 10 µM | AID 2237, 2010 | Fluo4 calcium fluorescence; hits give high values;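 active = B-score above 5 SD of library B-scores, and initial fluorescence ratio not above library mean plus 5 SD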;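 note: positive B-score marks a calcium rise read as TRPC4 activation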
#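 Assay system: HEK293 stable line with TRPC4beta plus mu-opioid receptor. Times: dye 45 min RT, read 110 s. Measured by: kinetic Fluo4 calcium fluorescence. Measure: B score of integrated ratio. Controls: assay buffer as low control, maximal DAMGO as high control.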
# TRPC6 act: mouse TRPC6 channel activators, primary screen, cell-based, HEK293, membrane potential dye; HEK293-TRPC6 membrane potential dye fluorescence; hits give high values; 310,000 compounds, 0.13% hits; AID 2550, 2010; Short transient receptor potential channel 6 (Mus musculus), Q61143; B-score at 10 µM;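 active = B-score of the integrated fluorescence ratio above library mean plus 3 SD, and starting fluorescence ratio within library mean plus 5 SD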;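 note: higher score means more depolarization so channel activation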
# TRPC4 PAM: positive allosteric modulators of TRPC4, primary screen, cell-based, mouse TRPC4beta, HEK293 mu-opioid, Fluo-4 calcium. Short transient receptor potential channel 4 (Mus musculus), Q9QUQ5. B-score at 10 µM. DAMGO EC20, Fluo-4 Ca2+ flux; hits give high values. 310,000 compounds, 0.42% hits;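 active = B-score of calcium response area above 5 SD of library B-scores, with initial fluorescence ratio within 5 SD of library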;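 note: B-score of integrated fluorescence ratio over time as area under calcium response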
# TRPC4 sel inh 2: second selectivity test of TRPC6 inhibitors: effect on mouse TRPC4. shares compounds with TRPC6 inhibitor. 920 compounds, 42% hits. HEK293 TRPC4/MOR, membrane potential dye fluorescence; channel activated by saturating DAMGO dose. inhibition, % at 10 µM. AID 2776;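 active = compounds whose fluorescence signal differed from control wells by over 3 SD, either direction, in both duplicate plates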
# TRPC4 spec: mouse TRPC4 modulation by TRPC6 hits, confirmation, selectivity assay for TRPC6 inhibitor project, cell-based, HEK293 TRPC4/mu-opioid, membrane potential dye. membrane potential fluorescence. AID 2777, 2010. activity change, negative = inhibition, % at 10 µM. 920 compounds, 61% hits. shares compounds with TRPC6 inhibitor;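 active = rise or fall in signal beyond 3 SD of buffer-only wells in both replicate plates, either sign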;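 note: integrated kinetic ratio of fluorescence range over baseline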
# HEK293 MPD ctr 2-1: nonspecific membrane potential effects, parental HEK293, confirmation, counter-screen for TRPC6 inhibitor project, cell-based, second counter screen | shares compounds with TRPC6 inhibitor | parental HEK293 membrane potential dye fluorescence; maximal acetylcholine challenge after compound addition | signal change vs control, % at 10 µM | 920 compounds, 31% hits | AID 2779, 2010;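 active = membrane potential signal moving either way by over 3 SD of the maximum-effect control, in both duplicate plates, meaning non-specific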
# HEK293 MPD ctr-1: membrane potential modulation in parental HEK293, confirmation, counter-screen for TRPC6 inhibitor project, cell-based. membrane potential signal change, % at 10 µM. 920 compounds, 60% hits. shares compounds with TRPC6 inhibitor. parental HEK293 membrane potential dye fluorescence;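 active = membrane potential signal shifting up or down by more than 3 SD of buffer-only wells, on both duplicate plates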
# HEK293 MPD ctr-2: parental HEK293 membrane potential modulation, confirmation, counter-screen for TRPC6 modulator project, cell-based; AID 488924, 2010; 2,400 compounds, 51% hits; shares compounds with TRPC6 inhibitor; membrane potential dye fluorescence; membrane potential signal change, % at 10 µM;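 active = membrane potential signal moves up or down beyond 5 SD from buffer-only wells, on both duplicate plates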
# HEK293 MPD ctr 2-2: second counter-screen for TRPC6 modulators: effect in parental HEK293 cells | AID 488926 | shares compounds with TRPC6 inhibitor | membrane potential dye fluorescence; after compound, maximal acetylcholine stimulation | inhibition, % at 10 µM | 2,400 compounds, 14% hits;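 active = membrane potential signal drops by more than 5 SD from the mean control signal, in both duplicate plates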;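 note: plate controls were acetylcholine ECmax control wells for no effect and buffer only wells for full effect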
# TRPC4 ctr mod: TRPC4 modulation by TRPC6 hit compounds, confirmation, selectivity assay for TRPC6 modulator project, cell-based, HEK293 TRPC4/mu-opioid, membrane potential dye, mouse; shares compounds with TRPC6 inhibitor; membrane potential fluorescence; percent change from control (negative = decrease, positive = increase), % at 10 µM; 2,400 compounds, 69% hits; AID 488927, 2010;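 active = membrane potential signal moved up or down beyond 5 SD of buffer control wells, in both duplicate plates, actives on both sides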;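 note: plate controls were assay buffer wells for no effect and DAMGO maximal-effect wells for full effect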
# TRPC4/MOR inh 2: second check of whether TRPC6 modulators also affect mouse TRPC4. shares compounds with TRPC6 inhibitor. HEK293 TRPC4/mu-opioid, membrane potential dye fluorescence; stimulated with maximal-effect DAMGO. inhibition, % at 10 µM. 2,400 compounds, 55% hits. AID 488928;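 active = drop in membrane potential signal beyond 5 SD of the control wells in both duplicate plates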;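 note: TRPC4 counter screen for TRPC6 hits run under conditions tuned for TRPC6 not TRPC4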
# TRPC6 inh conf: mouse TRPC6 channel inhibitors, confirmation, HEK293 cells, membrane potential dye, duplicate; shares compounds with TRPC6 inhibitor; ACh-evoked depolarization; inhibition, % at 10 µM; 3,300 compounds, 43% hits;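 active = fluorescence ratio falls more than 5 SD below the full-stimulation control mean, in both duplicate runs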;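 note: integrated fluorescence ratio of peak minus minimum over baseline after agonist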
# TRPC6 act confirm: mouse TRPC6 channel activators, confirmation, HEK293 cells, membrane potential dye, duplicate; shares compounds with TRPC6 inhibitor; HEK293-TRPC6 membrane potential dye fluorescence, FDSS; activation, % at 10 µM; 2,800 compounds, 11% hits;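 active = ratio signal rise beyond 5 SD above unstimulated control wells' mean, seen in both duplicate runs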;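 note: plate controls were buffer EC0 wells for no effect and acetylcholine ECmax response for full effect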
# Active calls of the source: *; i = inactive; nt = no result shown.
SMILES,TRPC4 inh,TRPC6 inhibitor,TRPC4 agonist,TRPC6 act,TRPC4 PAM,HEK293 MPD ctr-2,HEK293 MPD ctr 2-2,TRPC4 ctr mod,TRPC4/MOR inh 2,TRPC6 inh conf,TRPC6 act confirm,others
COc1ccc2c(c1)c(C(=O)CN1CCc3ccccc3C1)c(C)n2C,i,-6.5*,i,i,i,-88%*,i,-16%*,59%*,44%*,i,
COc1ccc(COc2cc(-c3cccc(OC)c3)nc3ccc(N)cc23)cc1,i,-8.3*,i,i,i,nt,nt,nt,nt,i,i,TRPC4 sel inh 2=i;TRPC4 spec=-9.5%*;HEK293 MPD ctr 2-1=i;HEK293 MPD ctr-1=i
O=C(CCC(=O)c1ccc(F)cc1)Nc1cc(Cl)cc(Cl)c1,i,i,i,i,i,nt,nt,nt,nt,nt,nt,
O=C(CCCN1C(=O)C(c2ccccc2)Oc2cccnc21)NCCc1ccc(Cl)cc1 (stereo not drawn),i,i,i,i,i,nt,nt,nt,nt,nt,nt,
CN1CCN(c2ccc(Cl)cc2NC(=O)c2ccc(=O)n(C)n2)CC1,i,-9*,i,i,i,-340%*,68%*,-59%*,54%*,52%*,i,
Cc1cc(N2CCN(c3ccc(C(F)(F)F)cc3[N+](=O)[O-])CC2)c2ccccc2n1,i,-6.3*,i,i,i,i,i,-12%*,67%*,i,i,
N#C/C(=C/c1ccc(N2CCCCC2)o1)C(=O)Nc1ccc2ccccc2c1,i,i,i,80*,i,844%*,i,233%*,i,i,274%*,
CC12CCC(=O)C=C1CCC1C2C(=O)CC2(C)C1CC[C@]2(O)C(=O)CO (stereo partly drawn),i,i,i,i,i,nt,nt,nt,nt,nt,nt,
CCOCCCNC(=S)Nc1ccc2nc(N3CCCC3)cc(C)c2c1,i,-5.6*,i,i,i,-138%*,i,-26%*,40%*,44%*,i,
CCc1ccc(NCc2ccc(OC)c(Cn3ccnc3)c2)cc1,i,-5.4*,i,i,i,i,i,-10%*,52%*,40%*,i,
OCC[C@@H]1C[C@H](O)[C@@H](O)[C@@]2(OCCCc3ccccc32)O1,i,i,i,i,i,nt,nt,nt,nt,nt,nt,
O=C(c1ccc(S(=O)(=O)N2CCCC2)cc1)N1CCN(S(=O)(=O)c2cccc(F)c2)CC1,i,i,i,i,i,nt,nt,nt,nt,nt,nt,
O=c1[nH]ncc(NCCc2ccccc2)c1Cl,i,i,i,i,i,nt,nt,nt,nt,nt,nt,
Cc1cccn2c(=O)c3cc(S(=O)(=O)c4ccc(F)cc4)c(=N)n(Cc4ccco4)c3nc12,i,i,i,i,i,nt,nt,nt,nt,nt,nt,
COc1cc(Br)cc2cc(C(=O)OC3CCN(C)CC3)c(=O)oc12,i,-12*,i,i,i,nt,nt,nt,nt,i,i,TRPC4 sel inh 2=72%*;TRPC4 spec=-25%*;HEK293 MPD ctr 2-1=i;HEK293 MPD ctr-1=-472%*
O=C(NC1(C(F)(F)F)N=C2SCCN2C1=O)c1ccccc1F (stereo not drawn),i,i,i,i,i,nt,nt,nt,nt,nt,nt,
CC(C)(C)NC(=O)NC(=O)C[n+]1ccc(Cc2ccc([N+](=O)[O-])cc2)cc1,i,i,i,i,i,nt,nt,nt,nt,nt,nt,
COc1ccc(-c2n(CC(=O)OC3CC(C)CCC3C(C)C)c3ccccc3[n+]2C)cc1 (stereo not drawn),i,-5.1*,i,15*,i,536%*,i,108%*,56%*,50%*,192%*,
[O-]/[N+](=C/c1cccnc1)c1ccc(Br)cc1,i,-6*,i,i,i,i,i,i,i,i,i,
CC1CN(c2ccc([N+](=O)[O-])c(NCCOc3ccccc3)c2)CCN1 (stereo not drawn),i,-7.3*,i,i,i,nt,nt,nt,nt,i,i,TRPC4 sel inh 2=i;TRPC4 spec=-11%*;HEK293 MPD ctr 2-1=i;HEK293 MPD ctr-1=-142%*
CCCOc1ccc(C(=O)NNC(=S)NC(C)=O)cc1,i,i,i,i,i,nt,nt,nt,nt,nt,nt,
O=C(CN(Cc1ccccc1F)S(=O)(=O)c1ccc(Cl)cc1)NCC1CCCO1 (stereo not drawn),i,i,i,i,i,nt,nt,nt,nt,nt,nt,
C=CCNCc1ccc(C(=O)NCCCCCCC)cc1[N+](=O)[O-],nt,-7*,i,i,i,nt,nt,nt,nt,i,i,TRPC4 sel inh 2=75%*;TRPC4 spec=-11%*;HEK293 MPD ctr 2-1=i;HEK293 MPD ctr-1=-160%*
COc1ccc[nH]c1=O,i,-6*,i,i,i,i,i,i,i,i,i,
